We go through 42 compounds from ChEMBL document CHEMBL1155273, “Search for new pharmacophores for antimalarial activity. Part III: synthesis and bioevaluation of new 6-thioureido-4-anilinoquinazolines” (Eur J Med Chem, 2009).

Molecules are shown by their SMILES. Values after ≈ are worked out from the molar mass of the structure shown. Active and inactive are the calls of the source. The calls are words filed in the database; no cut-off is given here.

The subject of assay [1] is Plasmodium falciparum. The assay can be described thus: Antimalarial activity against chloroquine-sensitive Plasmodium falciparum 3D7. Type of assay: functional, organism-based.
Assay [2] in a line: Selectivity index, ratio of CC50 for african green monkey (Cercopithecus aethiops) Vero cells to IC50 for chloroquine-sensitive Plasmodium falciparum 3D7. Type of assay: functional.
Assay [3] has as its system Plasmodium yoelii nigeriensis. The experiment in a line: Antimalarial activity against multidrug-resistant Plasmodium yoelii nigeriensis infected Swiss mice (Mus musculus) assessed as suppression in parasitaemia at 100 mg/kg, perorally for 4 days measured on day 4. The following applies: 96 h, route oral. Type of assay: functional. The procedure, abridged: (§1)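 Swiss mice infected on day 0 with P. yoelii nigeriensis MDR (N67, chloroquine-resistant) parasitized cells. Groups of five mice received the test compound orally as an aqueous suspension at 50 or 100 mg/kg from day 0 to 4; five controls received vehicle only. Parasitaemia was read from tail-vein thin blood smears on days 4, 7, 14, 21 and 28, or until death.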

The subject of assay [4] is Plasmodium yoelii nigeriensis. The experiment in a line: Antimalarial activity against multidrug-resistant Plasmodium yoelii nigeriensis infected Swiss mice (Mus musculus) assessed as suppression in parasitaemia at 100 mg/kg, perorally for 4 days measured on day 7. In kind it is functional. The following applies: route oral. The procedure, abridged:
as §1

The test system of assay [5] is Plasmodium yoelii nigeriensis. The experiment in a line: Antimalarial activity against multidrug-resistant Plasmodium yoelii nigeriensis infected Swiss mice (Mus musculus) assessed as survival at 100 mg/kg, perorally for 4 days measured on day 28. Type of assay: functional. Particulars: route oral. The procedure, abridged: as §1
Assay [6] relates to Plasmodium yoelii nigeriensis. The assay can be described thus: Antimalarial activity against multidrug-resistant Plasmodium yoelii nigeriensis infected Swiss mice (Mus musculus) assessed as survival at 100 mg/kg, perorally for 4 days measured on day 7. Type of assay: functional, organism-based. Details: dose 100 mg/kg. The procedure, abridged:
as §1

Turning to `FC(F)(F)c1cccc(Nc2ncnc3ccc(NC(=S)Nc4ccc(Cl)cc4)cc23)c1`, inhibition of growth in assay [1] (MIC) required 10 µg/mL (≈ 21.1 µM).

The compound `COc1ccc(Nc2ncnc3ccc(NC(=S)Nc4cccc(C#N)c4)cc23)cc1OC` displayed an MIC in assay [1] of 10 µg/mL (≈ 21.9 µM).

Take `COc1ccc(Nc2ncnc3ccc(NC(=S)Nc4ccc(Cl)cc4)cc23)cc1OC`: in assay [1], 10 µg/mL (≈ 21.5 µM) was the least that counted as inhibitory (MIC).

The compound `S=C(Nc1ccc(Cl)cc1)Nc1ccc2ncnc(Nc3ccccc3)c2c1` had an MIC in assay [1] of 2 µg/mL (≈ 4.93 µM).

On to `N#Cc1cccc(NC(=S)Nc2ccc3ncnc(Nc4ccccc4)c3c2)c1`, for which, in assay [1], the MIC was above 10 µg/mL.

For `COc1ccc(Nc2ncnc3ccc(NC(=S)Nc4ccccc4)cc23)cc1`, the “Ratio CC50/IC50” value in assay [2] is on record as 80.4. In addition, in assay [1], the IC50 was determined as 0.243 µg/mL (≈ 0.604 µM) and the MIC amounted to 2 µg/mL (≈ 4.98 µM).

Turning to `FC(F)(F)c1cccc(Nc2ncnc3ccc(NC(=S)Nc4ccccc4)cc23)c1`, in assay [2], the “Ratio CC50/IC50” value is on record as 69. In assay [1], this compound yielded an IC50 of 0.992 µg/mL (≈ 2.26 µM) and an MIC of 2 µg/mL (≈ 4.55 µM).

As to `COc1cccc(Nc2ncnc3ccc(NC(=S)Nc4cccc(Cl)c4)cc23)c1`, the inhibition in vivo at 100 mg/kg in assay [3] turned out to be 46.5%. For the same compound, in assay [2], the “Ratio CC50/IC50” value was 1615.3. In assay [1], this compound displayed a half-inhibitory concentration (IC50) of 0.0115 µg/mL (≈ 0.0264 µM) and an MIC of 2 µg/mL (≈ 4.59 µM). Also, the inhibition in vivo at 100 mg/kg in assay [4] turned out to be 28.4%.

For the compound `COc1ccc(Nc2ncnc3ccc(NC(=S)Nc4ccc(Br)cc4)cc23)cc1OC`, the “Ratio CC50/IC50” value in assay [2] worked out at 85.7. Moreover, in assay [1], the IC50 was found to be 0.683 µg/mL (≈ 1.34 µM) and the lowest concentration to inhibit growth (MIC) was 2 µg/mL (≈ 3.92 µM).

For the compound `COc1cccc(Nc2ncnc3ccc(NC(=S)Nc4ccc(Br)cc4)cc23)c1`, the inhibition in vivo at 100 mg/kg in assay [3] is 100%; in assay [4] it was 99.9%. The “Ratio CC50/IC50” value in assay [2] came out at 187. The Activity in assay [5] stood at 50%. In assay [1], this compound had an IC50 of 0.106 µg/mL (≈ 0.22 µM). The compound also yielded a minimum inhibitory concentration (MIC) in assay [1] of 1 µg/mL (≈ 2.08 µM).

`Fc1cccc(NC(=S)Nc2ccc3ncnc(Nc4cccc(C(F)(F)F)c4)c3c2)c1` registered an MIC in assay [1] of 10 µg/mL (≈ 21.9 µM).

As to `COc1ccc(Nc2ncnc3ccc(NC(=S)Nc4cccc(F)c4)cc23)cc1OC`, the “Ratio CC50/IC50” value in assay [2] stood at 63.7. In assay [1], the IC50 came to 0.385 µg/mL (≈ 0.857 µM) and the lowest concentration to inhibit growth (MIC) was 2 µg/mL (≈ 4.45 µM).

As to `Fc1cccc(NC(=S)Nc2ccc3ncnc(Nc4ccccc4)c3c2)c1`, the “Ratio CC50/IC50” value in assay [2] worked out at 70.3. In assay [1], this compound gave an IC50 of 0.792 µg/mL (≈ 2.03 µM) and an MIC of 2 µg/mL (≈ 5.14 µM).

In turn, `COc1ccc(Nc2ncnc3ccc(NC(=S)Nc4cccc(Cl)c4)cc23)cc1` yielded an MIC in assay [1] above 10 µg/mL.

For the compound `S=C(Nc1ccc2ncnc(Nc3ccccc3)c2c1)Nc1cccc2ccccc12`, the lowest concentration to inhibit growth in assay [1] (MIC) was 2 µg/mL (≈ 4.74 µM).

With `N#Cc1cccc(NC(=S)Nc2ccc3ncnc(Nc4cccc(C(F)(F)F)c4)c3c2)c1`, the “Ratio CC50/IC50” value in assay [2] worked out at 5.5. Further, in assay [1], the IC50 stood at 0.443 µg/mL (≈ 0.954 µM) and the MIC was 2 µg/mL (≈ 4.31 µM).

For `COc1ccc(Nc2ncnc3ccc(NC(=S)Nc4cccc(Cl)c4)cc23)cc1OC`, in assay [1], the MIC came out at 10 µg/mL (≈ 21.5 µM).

As to `FC(F)(F)c1cccc(Nc2ncnc3ccc(NC(=S)Nc4ccc(Br)cc4)cc23)c1`, the inhibition in vivo at 100 mg/kg in assay [3] stood at 9.78%. In addition, the “Ratio CC50/IC50” value in assay [2] amounted to 67.1. In assay [1], this compound displayed an IC50 of 0.0392 µg/mL (≈ 0.0756 µM) and an MIC of 2 µg/mL (≈ 3.86 µM). Further, in assay [6], the result was inactive.

Compound `N#Cc1cccc(NC(=S)Nc2ccc3ncnc(Nc4cccc(Cl)c4)c3c2)c1` registered an MIC in assay [1] above 10 µg/mL.

With `FC(F)(F)c1cccc(Nc2ncnc3ccc(NC(=S)Nc4cccc5ccccc45)cc23)c1`, the MIC in assay [1] was 10 µg/mL (≈ 20.4 µM).

As to `S=C(Nc1ccc(Br)cc1)Nc1ccc2ncnc(Nc3ccccc3)c2c1`, in assay [1], the MIC amounted to 10 µg/mL (≈ 22.2 µM).

For `COc1ccc(Nc2ncnc3ccc(NC(=S)Nc4cccc5ccccc45)cc23)cc1`, inhibition of growth in assay [1] (MIC) required 10 µg/mL (≈ 22.1 µM).

As for `COc1cccc(Nc2ncnc3ccc(NC(=S)Nc4cccc(F)c4)cc23)c1`, the “Ratio CC50/IC50” value in assay [2] is recorded as 510.7. Moreover, in assay [1], the IC50 worked out at 0.0267 µg/mL (≈ 0.0636 µM) and the MIC amounted to 1 µg/mL (≈ 2.38 µM).

`COc1ccc(Nc2ncnc3ccc(NC(=S)Nc4ccc(Br)cc4)cc23)cc1`: the “Ratio CC50/IC50” value in assay [2] is on record as 114.9. In assay [1], this compound showed an IC50 of 0.0502 µg/mL (≈ 0.104 µM) and an MIC of 2 µg/mL (≈ 4.16 µM).

In the case of `COc1ccc(Nc2ncnc3ccc(NC(=S)Nc4ccc(Cl)cc4)cc23)cc1`, in assay [1], the MIC was above 10 µg/mL.

For the compound `Fc1cccc(NC(=S)Nc2ccc3ncnc(Nc4cccc(Cl)c4)c3c2)c1`, the inhibition in vivo at 100 mg/kg came to 85.7% in assay [3] and 61.1% in assay [4]. The compound further registered an MIC in assay [1] of 10 µg/mL (≈ 23.6 µM).

Take `S=C(Nc1ccccc1)Nc1ccc2ncnc(Nc3cccc(Cl)c3)c2c1`: in assay [1], the MIC was 10 µg/mL (≈ 24.6 µM).

Turning to `S=C(Nc1ccc2ncnc(Nc3cccc(Cl)c3)c2c1)Nc1cccc2ccccc12`, in assay [1], the MIC is 10 µg/mL (≈ 21.9 µM).

As for `COc1ccc(Nc2ncnc3ccc(NC(=S)Nc4ccccc4)cc23)cc1OC`, the “Ratio CC50/IC50” value in assay [2] turned out to be 90. In assay [1], this compound displayed an IC50 of 0.303 µg/mL (≈ 0.702 µM) and an MIC of 2 µg/mL (≈ 4.63 µM).

Take `S=C(Nc1ccc(Br)cc1)Nc1ccc2ncnc(Nc3cccc(Cl)c3)c2c1`: the “Ratio CC50/IC50” value in assay [2] came out at 1. In assay [1], the IC50 worked out at 0.526 µg/mL (≈ 1.09 µM) and the MIC is 2 µg/mL (≈ 4.13 µM).

As to `COc1cccc(Nc2ncnc3ccc(NC(=S)Nc4ccccc4)cc23)c1`, the “Ratio CC50/IC50” value in assay [2] worked out at 38.7. In assay [1], 0.258 µg/mL (≈ 0.643 µM) corresponded to half-maximal inhibition (IC50) and the MIC was 2 µg/mL (≈ 4.98 µM).

`COc1cccc(Nc2ncnc3ccc(NC(=S)Nc4ccc(Cl)cc4)cc23)c1` yielded an MIC in assay [1] of 10 µg/mL (≈ 22.9 µM).

On to `COc1cccc(Nc2ncnc3ccc(NC(=S)Nc4cccc5ccccc45)cc23)c1`, for which the MIC in assay [1] stood at 10 µg/mL (≈ 22.1 µM).

In the case of `COc1ccc(Nc2ncnc3ccc(NC(=S)Nc4cccc5ccccc45)cc23)cc1OC`, the “Ratio CC50/IC50” value in assay [2] was 133.8. In assay [1], the IC50 was determined as 0.207 µg/mL (≈ 0.43 µM) and the lowest concentration to inhibit growth (MIC) was 2 µg/mL (≈ 4.15 µM).

With `COc1cccc(Nc2ncnc3ccc(NC(=S)Nc4cccc(C#N)c4)cc23)c1`, the “Ratio CC50/IC50” value in assay [2] stood at 453. In assay [1], this compound yielded an IC50 of 0.021 µg/mL (≈ 0.0492 µM) and an MIC of 1 µg/mL (≈ 2.34 µM).

With `COc1ccc(Nc2ncnc3ccc(NC(=S)Nc4cccc(F)c4)cc23)cc1`, the “Ratio CC50/IC50” value in assay [2] is 206.4. In assay [1], the IC50 worked out at 0.0532 µg/mL (≈ 0.127 µM) and the lowest concentration to inhibit growth (MIC) was 2 µg/mL (≈ 4.77 µM).

Consider `S=C(Nc1cccc(Cl)c1)Nc1ccc2ncnc(Nc3ccccc3)c2c1`, for which the “Ratio CC50/IC50” value in assay [2] worked out at 29. Also, in assay [1], the IC50 came out at 0.813 µg/mL (≈ 2 µM) and it took 2 µg/mL (≈ 4.93 µM) to inhibit growth (MIC).

For the compound `S=C(Nc1ccc(Cl)cc1)Nc1ccc2ncnc(Nc3cccc(Cl)c3)c2c1`, in assay [1], the MIC was determined as 10 µg/mL (≈ 22.7 µM).

`S=C(Nc1ccccc1)Nc1ccc2ncnc(Nc3ccccc3)c2c1`: the MIC in assay [1] is 2 µg/mL (≈ 5.38 µM).

As to `S=C(Nc1cccc(Cl)c1)Nc1ccc2ncnc(Nc3cccc(Cl)c3)c2c1`, the inhibition in vivo at 100 mg/kg in assay [3] is 77.2%. Besides, in assay [2], the “Ratio CC50/IC50” value turned out to be 556.3. Also, in assay [1], inhibition was half-maximal at 0.0088 µg/mL (≈ 0.02 µM) (IC50) and the MIC is 2 µg/mL (≈ 4.54 µM). The inhibition in vivo at 100 mg/kg in assay [4] was 16.1%.

Take `COc1ccc(Nc2ncnc3ccc(NC(=S)Nc4cccc(C#N)c4)cc23)cc1`: the MIC in assay [1] was above 10 µg/mL.

As to `FC(F)(F)c1cccc(Nc2ncnc3ccc(NC(=S)Nc4cccc(Cl)c4)cc23)c1`, the MIC in assay [1] turned out to be 10 µg/mL (≈ 21.1 µM).

What is called MIC is the lowest concentration found to suppress growth. One may read the IC50 as the midpoint of a concentration-inhibition curve. What is called inhibition in vivo is the share of the control response that was lost under treatment.
